Experimental data published in ChEMBL document CHEMBL1131230 (J Med Chem, 1998).

Assays:
[1] = molecular target: T1, GABA A receptor alpha-1/beta-1/gamma-2 (Homo sapiens) (UniProt P14867+P18507+P18505); assay: Modulation of GABA-induced chloride currents (percentage of GABA EC20 response) against human alpha-1-beta-1-gamma-2 GABA-A receptor subunits expressed in Xenopus laevis oocytes; type: functional, cell-based; settings: Oocyte
Outline: (§1)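 Human α1, β1 and γ2 subunit cDNAs in pCDM8 (1.5 ng/30 nL) injected into nuclei of defolliculated stage V-VI Xenopus oocytes, which were cultured at 19 °C in supplemented MBS. Recording by two-electrode voltage clamp at -70 mV about 24 h after injection, with MBS perfusion at room temperature. Compounds came from 10 mM DMSO stocks diluted in MBS. Responses were normalized to a GABA control response, either EC20 or 10 mM GABA.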

[2] = molecular target: T1, GABA A receptor alpha-1/beta-1/gamma-2 (Homo sapiens); assay: Direct activation of chloride currents (percentage of 10 mM GABA response) in Xenopus laevis oocytes expressing human alpha-1-beta-1-gamma-2 GABA-A receptor subunits; type: functional, cell-based; settings: Oocyte; outline: as §1
[3] = molecular target: T2, GABA A receptor alpha-1/beta-1/gamma-2 (Homo sapiens, UniProt P14867+P18505+P18507); assay: Direct activation of chloride current in Xenopus laevis oocytes expressing human alpha-1-beta-1-gamma-2 GABA-A receptor subunits; type: functional, cell-based, Oocyte; outline: as §1
T2 sequence (P14867 whole entry): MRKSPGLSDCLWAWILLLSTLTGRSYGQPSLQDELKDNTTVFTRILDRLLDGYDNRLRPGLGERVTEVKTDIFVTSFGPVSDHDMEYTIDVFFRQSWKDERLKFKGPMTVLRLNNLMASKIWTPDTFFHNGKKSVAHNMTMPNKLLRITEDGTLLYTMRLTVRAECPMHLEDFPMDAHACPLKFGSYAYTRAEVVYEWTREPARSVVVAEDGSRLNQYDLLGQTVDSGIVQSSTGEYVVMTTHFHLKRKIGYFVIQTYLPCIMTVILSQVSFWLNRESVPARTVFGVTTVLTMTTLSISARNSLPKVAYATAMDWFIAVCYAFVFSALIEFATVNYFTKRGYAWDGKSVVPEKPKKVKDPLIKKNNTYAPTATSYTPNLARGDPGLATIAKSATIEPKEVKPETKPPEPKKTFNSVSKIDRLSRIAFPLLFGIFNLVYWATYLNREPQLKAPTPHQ
T2 sequence (P18507 whole entry): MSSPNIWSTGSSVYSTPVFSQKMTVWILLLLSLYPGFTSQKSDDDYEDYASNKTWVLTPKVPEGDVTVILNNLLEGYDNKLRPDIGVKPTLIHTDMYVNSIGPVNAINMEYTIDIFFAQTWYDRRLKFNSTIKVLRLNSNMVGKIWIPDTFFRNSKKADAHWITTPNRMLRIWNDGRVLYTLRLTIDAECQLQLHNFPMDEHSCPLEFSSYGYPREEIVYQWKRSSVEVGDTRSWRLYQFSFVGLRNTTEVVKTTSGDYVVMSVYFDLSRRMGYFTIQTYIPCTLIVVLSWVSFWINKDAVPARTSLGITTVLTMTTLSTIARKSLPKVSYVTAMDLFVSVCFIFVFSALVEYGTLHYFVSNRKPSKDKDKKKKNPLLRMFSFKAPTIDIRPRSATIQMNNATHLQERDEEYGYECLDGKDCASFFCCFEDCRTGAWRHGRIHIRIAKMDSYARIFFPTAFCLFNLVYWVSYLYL
T2 sequence (P18505 whole entry): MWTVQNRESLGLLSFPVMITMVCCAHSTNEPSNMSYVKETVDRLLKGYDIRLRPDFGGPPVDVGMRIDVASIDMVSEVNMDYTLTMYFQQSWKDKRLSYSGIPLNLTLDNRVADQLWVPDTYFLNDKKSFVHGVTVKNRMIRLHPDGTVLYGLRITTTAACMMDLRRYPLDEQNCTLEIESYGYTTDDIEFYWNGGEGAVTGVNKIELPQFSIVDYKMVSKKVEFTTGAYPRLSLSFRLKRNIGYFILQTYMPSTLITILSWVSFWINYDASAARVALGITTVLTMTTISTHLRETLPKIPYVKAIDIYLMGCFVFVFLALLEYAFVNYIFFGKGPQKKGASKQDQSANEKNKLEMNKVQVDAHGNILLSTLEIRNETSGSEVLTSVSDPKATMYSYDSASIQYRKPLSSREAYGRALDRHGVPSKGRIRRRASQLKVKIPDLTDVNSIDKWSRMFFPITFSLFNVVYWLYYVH

[4] = molecular target: GABA-A receptor; anion channel; assay: Inhibition of [35S]TBPS binding to GABA-A receptor in rat cerebral cortex.; type: tissue-based
Outline: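 Unwashed cortical membranes from male Sprague-Dawley rats (180-200 g), homogenized in 50 mM Tris-citrate pH 7.4 with […], centrifuged at 20000g and resuspended in buffer. Final 1 nM [35S]TBPS with 0.20-0.25 mg protein and NaCl, 90 min at 25 °C, then GF/B filtration and scintillation counting. Nonspecific binding defined with 100 µM picrotoxin.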

[5] = molecular target: T2, GABA A receptor alpha-1/beta-1/gamma-2; assay: Modulation of GABA-induced chloride currents in Xenopus laevis oocytes expressing human alpha-1-beta-1-gamma-2 GABA-A receptor subunits; type: functional, cell-based, Oocyte; outline: as §1
[6] = Partition coefficient (logP); type: physicochemical; settings: octanol/water
[7] = system: GABA-A receptor; anion channel; assay: In vitro inhibition of [35S]TBPS binding to Gamma-aminobutyric acid A (GABA-A) receptor of rat cerebral cortex (No displacement); type: tissue-based

## CC(C)c1cc(Br)cc(C(C)C)c1O
[1]
  Max potentiation: 223%
[2]
  Max activation: 34%
[3]
  EC50: 38 µM
[4]
  IC50: 1.07 µM
[5]
  EC50: 12 µM
[6]
  logP: 5.49

## CC(=O)Oc1c(C(C)C)cccc1C(C)C
[4]
  IC50: 8.5 µM

## COS(=O)(=O)c1cc(C(C)C)c(O)c(C(C)C)c1
[4]
  IC50: 9.4 µM
[6]
  logP: 3.7

## CC(C)c1cccc(C(C)C)c1OC(=O)CN1CCOCC1
[7]
  IC50: Not Active

## CC(C)c1cc(C=O)cc(C(C)C)c1O
[4]
  IC50: 5.8 µM
[6]
  logP: 4.3

## CC(C)c1cc([N+](=O)[O-])cc(C(C)C)c1O
[4]
  IC50: 1.95 µM
[6]
  logP: 4.71

## CC(C)c1cccc(C(C)C)c1O [PROPOFOL]
[1]
  Max potentiation: 296%
[2]
  Max activation: 38%
[3]
  EC50: 44 µM
[5]
  EC50: 8 µM
[6]
  logP: 4.33

## CC(C)c1cc(Cl)cc(C(C)C)c1O
[1]
  Max potentiation: 205%
[2]
  Max activation: 37%
[3]
  EC50: 38 µM
[4]
  IC50: 1.44 µM
[5]
  EC50: 10 µM
[6]
  logP: 5.34

## CCN(CC)CC(=O)Oc1c(C(C)C)cccc1C(C)C
[4]
  IC50: 21.8 µM

## CC(C)c1cccc(C(C)C)c1OC(=O)c1ccccc1
[4]
  IC50: 15.2 µM

## CC(C)c1cc([N+](C)(C)C)cc(C(C)C)c1O.[I-]
[7]
  IC50: Not Active

## COC(=O)c1cccc(C(C)C)c1O
[4]
  IC50: 39.5 µM

## CC(C)c1cc(N(C)C)cc(C(C)C)c1O
[4]
  IC50: 5.7 µM
[6]
  logP: 4.52

## COC(CNCC(=O)Oc1c(C(C)C)cccc1C(C)C)OC
[4]
  IC50: 15.6 µM

## CC(C)c1cc(NS(C)(=O)=O)cc(C(C)C)c1O
[4]
  IC50: 131 µM
[6]
  logP: 3.14

## CC(C)c1cc(C(=O)c2ccccc2)cc(C(C)C)c1O
[1]
  Max potentiation: 220%
[2]
  Max activation: 41%
[3]
  EC50: 47 µM
[4]
  IC50: 0.85 µM
[5]
  EC50: 9 µM
[6]
  logP: 5.91

## CC(C)c1cc(N)cc(C(C)C)c1O
[4]
  IC50: 23.6 µM
[6]
  logP: 3.1

## COc1c(C(C)C)cccc1C(C)C
[4]
  IC50: 37 µM

## CC(C)c1cc(I)cc(C(C)C)c1O
[1]
  Max potentiation: 311%
[2]
  Max activation: 36%
[3]
  EC50: 51 µM
[4]
  IC50: 1.2 µM
[5]
  EC50: 12 µM
[6]
  logP: 5.75

## CC(=O)Nc1cc(C(C)C)c(O)c(C(C)C)c1
[7]
  IC50: Not Active

## CCCN(CCC)CC(=O)Oc1c(C(C)C)cccc1C(C)C
[7]
  IC50: Not Active

## CC(C)c1cccc(C(C)C)c1OC(=O)CN1CCCC1
[4]
  IC50: 6.52 µM

## CC(C)c1cc(NC(=O)C(F)(F)F)cc(C(C)C)c1O
[4]
  IC50: 14 µM
[6]
  logP: 4.46

## CC(C)c1cccc(C(=O)O)c1O
[7]
  IC50: Not Active

## CC(C)c1cc(CN(C)C)cc(C(C)C)c1O
[4]
  IC50: 739 µM
[6]
  logP: 2.5
